Activity calls are given as the source filed them. The calls are words filed in the database; no cut-off is given here.
How the values were obtained:
Hepatitis B virus [1] = test: Antiviral activity against Hepatitis B virus in human HepA2 cells assessed as reduction of HBsAg secretion after 48 hrs by ELISA; format: functional, organism-based; conditions: HepA2, 48 h
Procedure, shortened: (§1)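 HepA2 cells (HepG2 carrying tandem-repeat full-length HBV DNA) seeded at 8 × 10⁴ cells/well in DMEM with 10% fetal calf serum, attached overnight, washed twice with PBS pH 7.0, then exposed to various concentrations in serum-free DMEM for 48 h. Secreted HBsAg and HBeAg in medium measured by enzyme immunoassay; EC50 as concentration giving 50% of untreated level; mean ± SD, n = 3.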

Hepatitis B virus [2] = test: Antiviral activity against Hepatitis B virus in human HepA2 cells assessed as reduction of HBeAg secretion after 48 hrs by ELISA; format: functional, organism-based; conditions: HepA2, 48 h; procedure, shortened: as §1
[3] = Cytotoxicity against human HepA2 cells assessed as effect on cell proliferation after 48 hrs by WST1 dye reduction assay; format: cell-based; conditions: hepa2, 48 h
Procedure, shortened: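 HepA2 cells treated alongside the antigen assay in serum-free DMEM for 48 h after PBS wash; WST-1 added for 0.5 h and formazan formation used to estimate viable cells per well; mean ± SD, n = 3.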

Hepatitis B virus [4] = test: Antiviral activity against Hepatitis B virus ayw in human 1.3ES2 cells stably transfected with 1.3 fold wild type HBV ayw strain genome cells assessed as reduction of viral DNA level after 6 days by RT-PCR; format: functional, organism-based
Hepatitis B virus [5] = test: Antiviral activity against Hepatitis B virus ayw in human M33 cells containing Lamivudine resistant HBV genome with DNA polymerase L515M/M539V mutation genome cells assessed as reduction of viral DNA level after 6 days by RT-PCR; format: functional, organism-based
Procedure, shortened: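 M33 cells (HepG2 carrying HBV with the L515M/M539V polymerase double mutation) were maintained in DMEM with 10% FCS at 37 °C under 5% CO₂. Cells were seeded at 5 × 10⁶ per 100 mm dish and treated with graded drug concentrations in serum-free DMEM. Viral DNA was extracted from the medium and quantified by real-time PCR against an HBV plasmid standard curve (10³–10⁷ copies), reported as mean, SD, n = 3.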

Hepatitis B virus [6] = test: Antiviral activity against Hepatitis B virus ayw in human 1.3ES2 cells stably transfected with 1.3 fold wild type HBV ayw strain genome cells assessed as reduction of HbeAg mRNA level after 2 days by Northern blot; format: functional, organism-based
Procedure, shortened: (§2)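 1.3ES2 cells (HepG2 with 1.3 copies of HBV genome integrated) grown in DMEM with 10% fetal calf serum to confluence in 100 mm dishes, then switched to serum-free DMEM with compound (0, 1.5, 3.0, 9.0 µM) for 48 h. Total RNA Northern-hybridized with HBV DNA probe; 3.5-kb and 2.4/2.1-kb transcripts read, GAPDH mRNA as internal marker; representative of three independent experiments.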

Hepatitis B virus [7] = test: Antiviral activity against Hepatitis B virus ayw in human 1.3ES2 cells stably transfected with 1.3 fold wild type HBV ayw strain genome cells assessed as reduction of large HbsAg mRNA level after 2 days by Northern blot; format: functional, organism-based; procedure, shortened: as §2
Hepatitis B virus [8] = test: Antiviral activity against Hepatitis B virus ayw in human 1.3ES2 cells stably transfected with 1.3 fold wild type HBV ayw strain genome cells assessed as reduction of viral core protein level after 2 days by Western blot; format: functional, organism-based
Procedure, shortened: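 1.3ES2 cells in 100 mm dishes treated with compound (0, 1.5, 3.0, 9.0 µM) in serum-free DMEM for 48 h; total cell lysates resolved by SDS-PAGE and immunoblotted with mouse anti-HBV core antibody.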

Hepatitis B virus [9] = test: Suppression of large viral surface antigen promoter activity of Hepatitis B virus in human HepA2 cells at 3 uM by luciferase reporter gene assay; format: functional, organism-based
Procedure, shortened: (§3)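 HepA2 cells transfected by lipofectamine 2000 with HBV S1P, S2P, core, X or enhancer I/X promoter–luciferase constructs plus β-gal vector, then held in serum-free DMEM with compound (0.9 or 3.0 µM) for 48 h. Lysate luciferase normalized to protein (Bradford) and β-gal, untreated set to one; mean ± SEM, at least three independent experiments.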

Hepatitis B virus [10] = test: Suppression of major viral surface promoter activity of Hepatitis B virus in human HepA2 cells at 3 uM by luciferase reporter gene assay; format: functional, organism-based; procedure, shortened: as §3
Hepatitis B virus [11] = test: Suppression of viral core protein promoter activity of Hepatitis B virus in human HepA2 cells at 3 uM by luciferase reporter gene assay; format: functional, organism-based; procedure, shortened: as §3
Hepatitis B virus [12] = test: Suppression of enhancer 1 promoter activity of Hepatitis B virus in human HepA2 cells at 3 uM by luciferase reporter gene assay; format: functional, organism-based; procedure, shortened: as §3
Hepatitis B virus [13] = test: Suppression of viral X protein promoter activity of Hepatitis B virus in human HepA2 cells at 3 uM by luciferase reporter gene assay; format: functional, organism-based; procedure, shortened: as §3
Hepatitis B virus [14] = test: Antiviral activity against Hepatitis B virus in human HepA2 cells assessed as reduction of HBsAg secretion after 48 hrs by enzyme immunoassay; format: functional, organism-based; procedure, shortened: as §1
[15] = Cytotoxicity against human HepA2 cells after 48 hrs by MTT assay; format: cell-based
Procedure, shortened: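 HepA2 cells seeded in 96-well plates in DMEM and treated with various concentrations of compound for 2 days; cell number measured by MTT; CC50 taken as concentration giving cell growth at 50% of untreated cells.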

Hepatitis B virus [16] = test: Antiviral activity against Hepatitis B virus ayw in human 1.3ES2 cells stably transfected with 1.3 fold wild type HBV ayw strain genome cells assessed as reduction of viral pregenomic RNA level after 2 days by Northern blot; format: functional, organism-based; procedure, shortened: as §2
Hepatitis B virus [17] = test: Antiviral activity against Hepatitis B virus ayw in human 1.3ES2 cells stably transfected with 1.3 fold wild type HBV ayw strain genome cells assessed as reduction of major HbsAg mRNA level after 2 days by Northern blot; format: functional, organism-based; procedure, shortened: as §2
[18] = Hepatitis B virus, HepA2, 48 h, read-out: EC50

EC50 (Hepatitis B virus [14]; [18])	SMILES	CC50 at 48 h [15]	also measured
1.22 µM	CC(=O)OCc1cc2ccc3c(c2c(-c2ccc4c(c2)OCO4)c1COC(C)=O)OCO3	6.91 µM	
> 12.5 µM	COC(=O)c1c(C(=O)OC)c(-c2ccc3c(c2)OCO3)c2c3c(ccc2c1OC)OCO3	8.93 µM	
	O=C1OC(=O)c2c1cc1ccc3c(c1c2-c1ccc(OC(F)(F)F)cc1)OCO3		EC50 (Hepatitis B virus [14]; hepa2): Not Active
3.06 µM	O=C1OCc2c1cc1ccc3c(c1c2-c1ccc(O)c(O)c1)OCO3	7.01 µM	
> 12.5 µM	O=C1OCc2c1cc1c(Br)cc3c(c1c2-c1cc2c(cc1Br)OCO2)OCO3	> 12.5 µM	
	COc1ccc(-c2c3c(cc4ccc5c(c24)OCO5)C(=O)OC3=O)cc1OC		EC50 (Hepatitis B virus [14]; hepa2): Not Active
> 12.5 µM	CCOC(=O)c1cc2ccc3c(c2c(-c2ccc4c(c2)OCO4)c1C(=O)OCC)OCO3	> 12.5 µM	
> 12.5 µM	O=C1OCc2c1cc1ccc3c(c1c2-c1ccc(OCc2ccccc2)c(OCc2ccccc2)c1)OCO3	> 12.5 µM	
0.42 µM	CC(=O)OCc1cc2ccc3c(c2c(-c2ccc4c(c2)OCO4)c1CO)OCO3	> 12.5 µM	
2.39 µM	O=Cc1cc2ccc3c(c2c(-c2ccc4c(c2)OCO4)c1C=O)OCO3	5.31 µM	
> 12.5 µM	COc1ccc(-c2c3c(cc4ccc5c(c24)OCO5)COC3=O)cc1OCc1ccccc1	> 12.5 µM	
> 12.5 µM	COC(=O)c1c(C(=O)O)c(OC)c2ccc3c(c2c1-c1ccc2c(c1)OCO2)OCO3	7.87 µM	
> 12.5 µM	O=C1C=Cc2cc3c(c(-c4ccc5c(c4)OCO5)c2C1=O)COC3=O	7.49 µM	
> 12.5 µM	COc1cc(-c2c3c(cc4ccc5c(c24)OCO5)C(=O)OC3=O)ccc1OCc1ccccc1	11.7 µM	
0.89 µM	O=C(O)c1cc2ccc3c(c2c(-c2ccc4c(c2)OCO4)c1CO)OCO3	> 12.5 µM	
7.64 µM	COc1ccc(-c2c3c(cc4ccc5c(c24)OCO5)C(=O)OC3)cc1OC	5.86 µM	
2.18 µM	O=C1OCc2cc3ccc4c(c3c(-c3ccc5c(c3)OCO5)c21)OCO4	> 12.5 µM	
> 12.5 µM	N#Cc1cc2c(c3c(-c4cc5c(cc4Br)OCO5)c4c(cc13)C(=O)OC4)OCO2	> 12.5 µM	

EC50 (Hepatitis B virus [14]; [18])	SMILES	CC50 at 48 h [15]	also measured
0.16 µM	O=C1OCc2c1cc1ccc3c(c1c2-c1ccc2c(c1)OCO2)OCO3 [HELIOXANTHIN]	11.3 µM	
	BrCc1cc2ccc3c(c2c(-c2ccc4c(c2)OCO4)c1CBr)OCO3		EC50 (Hepatitis B virus [14]; hepa2): Not Active
> 12.5 µM	O=C1c2cc3ccc4c(c3c(-c3ccc5c(c3)OCO5)c2C(=O)N1CCO)OCO4	> 12.5 µM	
> 12.5 µM	COC(=O)c1c(C(=O)O)c(O)c2ccc3c(c2c1-c1ccc2c(c1)OCO2)OCO3	7.01 µM	
> 12.5 µM	COC(=O)c1c(C(=O)OC)c(-c2ccc3c(c2)OCO3)c2c3c(ccc2c1O)OCO3	7.04 µM	
> 12.5 µM	O=C1OC(=O)c2c1cc1ccc3c(c1c2-c1ccc2c(c1)OCO2)OCO3	11.8 µM	
> 12.5 µM	N#Cc1cc2c(c3c(-c4ccc5c(c4)OCO5)c4c(cc13)C(=O)OC4)OCO2	> 12.5 µM	
> 12.5 µM	COc1ccc(-c2c3c(cc4ccc5c(c24)OCO5)C(=O)OC3=O)cc1OCc1ccccc1	> 12.5 µM	
> 12.5 µM	CC(=O)OCc1cc2ccc3c(c2c(-c2ccc4c(c2)OCO4)c1C=O)OCO3	4.69 µM	
1.41 µM	OCc1cc2ccc3c(c2c(-c2ccc4c(c2)OCO4)c1CO)OCO3	> 12.5 µM	
	COc1cc(-c2c3c(cc4ccc5c(c24)OCO5)COC3=O)ccc1OCc1ccccc1		EC50 (Hepatitis B virus [14]; hepa2): Not Active
1.89 µM	COc1cc(-c2c3c(cc4ccc5c(c24)OCO5)C(=O)OC3)ccc1O	> 12.5 µM	
> 12.5 µM	COc1ccc(-c2c3c(cc4ccc5c(c24)OCO5)C(=O)OC3)cc1OCc1ccccc1	> 12.5 µM	
> 12.5 µM	O=C1OCc2c1cc1ccc3c(c1c2-c1ccc(OC(F)(F)F)cc1)OCO3	> 12.5 µM	
> 12.5 µM	O=C1OC(=O)c2c1cc1ccc3c(c1c2-c1ccc(OCc2ccccc2)c(OCc2ccccc2)c1)OCO3	> 12.5 µM	
	Nc1ccn([C@@H]2CS[C@H](CO)O2)c(=O)n1		inhibition (Hepatitis B virus [4]): Active; inhibition (Hepatitis B virus [5]): inactive
> 12.5 µM	O=C1OCc2cc3ccc4c(c3c(-c3ccc(OCc5ccccc5)c(OCc5ccccc5)c3)c21)OCO4	> 12.5 µM	
> 12.5 µM	COc1cc(-c2c3c(cc4ccc5c(c24)OCO5)C(=O)OC3)ccc1OCc1ccccc1	> 12.5 µM	

SMILES	EC50 (Hepatitis B virus [14]; [18])	CC50 at 48 h [15]	also measured
COc1ccc(-c2c3c(cc4ccc5c(c24)OCO5)C(=O)OC3)cc1O	0.14 µM	10.1 µM	EC50 (Hepatitis B virus [1]): 0.06 µM; EC50 (Hepatitis B virus [2]): 0.14 µM; Activity [3]: Non-toxic; inhibition (Hepatitis B virus [4]): Dose-dependent effect; inhibition (Hepatitis B virus [5]): Dose-dependent effect; inhibition (Hepatitis B virus [6]): Dose-dependent effect; inhibition (Hepatitis B virus [7]): Dose-dependent effect; inhibition (Hepatitis B virus [8]): Dose-dependent effect; inhibition (Hepatitis B virus [9]): Active; inhibition (Hepatitis B virus [10]): Active; inhibition (Hepatitis B virus [11]): Active; inhibition (Hepatitis B virus [12]): Active; inhibition (Hepatitis B virus [13]): inactive
O=C1OCc2c1cc1c(Br)cc3c(c1c2-c1ccc2c(c1)OCO2)OCO3	> 12.5 µM	6.33 µM	
CC(=O)OCCN1C(=O)c2cc3ccc4c(c3c(-c3ccc5c(c3)OCO5)c2C1=O)OCO4	> 12.5 µM	> 12.5 µM	inhibition (Hepatitis B virus [4]): inactive; inhibition (Hepatitis B virus [5]): inactive; inhibition (Hepatitis B virus [16]): inactive; inhibition (Hepatitis B virus [17]): inactive; inhibition (Hepatitis B virus [9]): inactive; inhibition (Hepatitis B virus [10]): inactive; inhibition (Hepatitis B virus [11]): inactive; inhibition (Hepatitis B virus [12]): inactive; inhibition (Hepatitis B virus [13]): inactive
